Active and inactive are the calls of the source. No cut-off for these calls is given here.

For orientation: inhibition means how much of the control response was suppressed. The IC50 is the concentration at which inhibition is half-maximal.

The species named for one assay is Rattus norvegicus. Kind of assay: Inhibition of Aldehyde reductase in Sprague-Dawley albino rat at 100 uM. In outline: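 Rat kidney ALR1 at 37 °C with 20 mM sodium D-glucuronate and 0.12 mM NADPH (stock levels), dialyzed enzyme, 0.1 M sodium phosphate pH 7.2; rate calibrated to 0.015 absorbance unit/min. NADPH oxidation followed at 340 nm; blank without substrate. Percent inhibition at 100 μM.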

Assay [1] concerns the target Aldo-keto reductase family 1 member B1 (Rattus norvegicus, UniProt P07943). Kind of assay: Inhibition of Sprague-Dawley albino rat lens ALR2 by spectrophotometry. It is filed as tissue-based, Lens of camera-type eye.
The next assay concerns Brain. Kind of assay: Antioxidant activity in Sprague-Dawley albino rat brain homogenate assessed as inhibition of hydroxyl radical dependent lipoperoxidation measuring malondialdehyde production at 100 uM after 30 mins by TBARS assay. Type of assay: functional, tissue-based. Put shortly: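 Rat brain homogenized 10% (w/v) in phosphate buffer pH 7.4; 100 μL homogenate with 20 μM FeCl3 and 100 μM ascorbic acid (final), test compound at 100 μM final, 1 mL, 30 min at 37 °C. TBA/HCl added, boiled 10 min, n-butanol extraction, A532; TBARS as nmol MDA per 10 mg wet tissue vs tetramethoxypropane standard curve. At least two determinations in triplicate.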

For another assay, the system named is Liver. Description: Induction of NO generation in Sprague-Dawley albino rat liver homogenate at 10^-4 M after 1 hr by Griess reaction. It is filed as functional, tissue-based. In outline:
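Rat liver rinsed in ice-cold sucrose buffer (100 mM K2HPO4, 1 mM EDTA, 1.15% KCl, 0.25 M sucrose, 0.1% EtOH, pH 7.4), homogenized 1/6 w/v, gauze-filtered, spun 600g 10 min at 0 °C to remove nuclei. Incubated with compound 1 h at 37 °C; nitrite measured by Griess reaction at 543 nm, given as % NO2− (mol/mol) relative to compound added. At least two determinations in triplicate.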
For orientation: Nitrite, measured by Griess reagent, commonly stands in for NO production.

The target of assay [2] is Aldo-keto reductase family 1 member B1 (Rattus norvegicus) (UniProt P07943). Kind of assay: Ratio of KM07100 IC50 to compound IC50 for Sprague-Dawley albino rat lens ALR2. Type of assay: tissue-based. Conditions: Lens of camera-type eye.

Turning to `O=S(=O)(Oc1ccc2nonc2c1)c1ccc(Cl)s1`, in the assay listed under Rattus norvegicus, the inhibition amounted to 20%.

In the case of `[O-][n+]1onc2cc(OCc3ccc(C(F)(F)F)cc3)ccc21`, in assay [1], half-maximal inhibition (IC50) was put at 1940 nM. Besides, the inhibition entry in the assay with Brain was “Active”. The compound further came in with an inhibition in the assay filed under Rattus norvegicus of 14%. Also, the Activity in the assay with Liver was determined as 2%.

Take `[O-][n+]1onc2cc(OCc3ccc(F)cc3)ccc21`: in assay [1], the IC50 worked out at 820 nM. Also, the inhibition entry in the assay with Brain was “Active”. Also, the inhibition entry in the assay listed under Rattus norvegicus was “inactive”. In addition, the result in the assay with Liver was inactive.

Regarding `[O-][n+]1onc2cc(OCc3ccc4ccccc4c3)ccc21`, it took 1430 nM to reach half-maximal inhibition in assay [1] (IC50). The inhibition entry in the assay on Brain is “Active”. The compound also registered an inhibition in the assay filed under Rattus norvegicus of 35%. This compound also showed an Activity in the assay on Liver of 2%.

Consider `Cc1c(C)c2c(c(C)c1O)CC[C@@](C)(CCC[C@H](C)CCC[C@H](C)CCCC(C)C)O2`, for which, in the assay on Brain, the inhibition result is “Active”.

Take `[O-][n+]1onc2cc(OCc3ccc(Br)cc3F)ccc21`: the IC50 in assay [1] came out at 1410 nM. Further, in the assay with Brain, the inhibition result was “Active”. The inhibition entry in the assay listed under Rattus norvegicus is “inactive”. The result with Liver was inactive.

On to `Cc1ccc(COc2ccc3c(c2)no[n+]3[O-])cc1`, for which, in assay [1], the 50% inhibitory concentration (IC50) came to 830 nM. In the assay on Brain, the inhibition entry is “Active”. This compound also returned an inhibition in the assay listed under Rattus norvegicus of 24%. The same compound registered an Activity in the assay with Liver of 2%.

The compound `COc1ccc(COc2ccc3c(c2)no[n+]3[O-])cc1` yielded a half-maximal inhibitory concentration (IC50) in assay [1] of 4520 nM. Further, the inhibition result in the assay with Brain was “Active”. For the same compound, the inhibition entry in the assay listed under Rattus norvegicus was “inactive”. In addition, the Activity in the assay on Liver worked out at 2%.

For the compound `O=[N+]([O-])c1cccc(COc2ccc3c(c2)no[n+]3[O-])c1`, the half-maximal inhibitory concentration (IC50) in assay [1] was determined as 460 nM. Moreover, the inhibition result in the assay on Brain was “Active”. The same compound registered an inhibition in the assay filed under Rattus norvegicus of 5%. For the same compound, in the assay on Liver, the Activity worked out at 2%.

`[O-][n+]1onc2cc(OCc3ccc(Br)cc3)ccc21`: in assay [1], the concentration for half-maximal inhibition (IC50) was 7360 nM. In addition, the inhibition result in the assay with Brain is “Active”. In the assay filed under Rattus norvegicus, this compound registered an inhibition of 19%. The compound further had an Activity in the assay on Liver of 2%.

In assay [1], `[O-][n+]1onc2cc(OCc3nc4ccccc4s3)ccc21` displayed a half-inhibitory concentration (IC50) of 420 nM. The inhibition entry in the assay with Brain was “Active”. For the same compound, in the assay listed under Rattus norvegicus, the inhibition came out at 38%. For the same compound, in the assay on Liver, the outcome was inactive.

As for `[O-][n+]1onc2cc(OCCc3ccccc3)ccc21`, in assay [1], the IC50 worked out at 5900 nM. For the same compound, in the assay on Brain, the inhibition result is “Active”. This compound returned an inhibition in the assay filed under Rattus norvegicus of 11%. For the same compound, the Activity in the assay with Liver stood at 2%.

`[O-][n+]1onc2cc(OCc3ccc(Cl)cc3)ccc21` yielded a half-maximal inhibitory concentration (IC50) in assay [1] of 920 nM. Also, in the assay with Brain, the inhibition entry was “Active”. In addition, the inhibition in the assay filed under Rattus norvegicus came out at 19%. This compound also yielded an Activity with Liver of 2%.

As to `[O-][n+]1onc2cc(OCc3ccccc3)ccc21`, the half-inhibitory concentration (IC50) in assay [1] came to 990 nM. In addition, the values for the inhibition in the assay with Brain and in the assay listed under Rattus norvegicus were 50% and 26%, respectively. In addition, the Activity in the assay on Liver is 2%. Moreover, the Ratio IC50 in assay [2] amounted to 36.

(Values after ChEMBL document CHEMBL2176922, “Benzofuroxane derivatives as multi-effective agents for the treatment of cardiovascular diabetic complications. Synthesis, functional evaluation, and molecular modeling studies” (J Med Chem, 2012).)
